From PubChem BioAssay
Compounds with a hit are over-represented: about 2.3% of the library has one in this group of screens.
TRPC4 PAM = positive allosteric modulators of TRPC4, primary screen, cell-based, mouse TRPC4beta, HEK293 mu-opioid, Fluo-4 calcium | B-score at 10 µM | Short transient receptor potential channel 4 (Mus musculus), Q9QUQ5 | 0.42% of 310,000 active | DAMGO EC20, Fluo-4 Ca2+ flux; active compounds read high;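 active = B-score of calcium response area above 5 SD of library B-scores, with initial fluorescence ratio within 5 SD of library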;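 note: B-score of integrated fluorescence ratio over time as area under calcium response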
Target sequence (Q9QUQ5 whole entry, looked up): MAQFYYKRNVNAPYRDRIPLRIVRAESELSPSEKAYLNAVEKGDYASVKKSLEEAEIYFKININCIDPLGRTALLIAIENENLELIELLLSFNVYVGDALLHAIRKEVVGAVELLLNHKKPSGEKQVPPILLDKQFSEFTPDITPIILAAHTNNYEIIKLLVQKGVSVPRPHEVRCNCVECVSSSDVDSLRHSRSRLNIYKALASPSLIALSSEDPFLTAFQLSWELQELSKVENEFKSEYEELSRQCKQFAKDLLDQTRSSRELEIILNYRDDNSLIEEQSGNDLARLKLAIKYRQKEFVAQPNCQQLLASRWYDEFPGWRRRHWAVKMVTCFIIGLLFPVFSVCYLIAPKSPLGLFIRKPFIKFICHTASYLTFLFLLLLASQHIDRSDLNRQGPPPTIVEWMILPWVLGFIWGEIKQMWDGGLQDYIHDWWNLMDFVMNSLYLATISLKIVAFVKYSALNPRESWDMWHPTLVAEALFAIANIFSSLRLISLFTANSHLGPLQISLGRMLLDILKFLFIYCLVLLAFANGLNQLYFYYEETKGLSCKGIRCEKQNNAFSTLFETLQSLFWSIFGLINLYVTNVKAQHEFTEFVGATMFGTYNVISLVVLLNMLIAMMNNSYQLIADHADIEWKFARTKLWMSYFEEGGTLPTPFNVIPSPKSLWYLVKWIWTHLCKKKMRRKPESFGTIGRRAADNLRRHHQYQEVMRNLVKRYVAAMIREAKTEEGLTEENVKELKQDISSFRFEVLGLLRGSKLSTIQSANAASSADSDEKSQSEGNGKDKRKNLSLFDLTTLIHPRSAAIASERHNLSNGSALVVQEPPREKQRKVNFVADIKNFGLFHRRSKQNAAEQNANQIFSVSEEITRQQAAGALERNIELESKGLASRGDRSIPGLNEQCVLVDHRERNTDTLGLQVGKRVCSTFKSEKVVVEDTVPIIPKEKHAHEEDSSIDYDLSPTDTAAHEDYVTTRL
TRPC6 activator = mouse TRPC6 channel activators, primary screen, cell-based, HEK293, membrane potential dye; B-score at 10 µM; 0.13% of 310,000 active; AID 2550, 2010; HEK293-TRPC6 membrane potential dye fluorescence; active compounds read high;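 active = B-score of the integrated fluorescence ratio above library mean plus 3 SD, and starting fluorescence ratio within library mean plus 5 SD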;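 note: higher score means more depolarization so channel activation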
TRPC6 inh = mouse TRPC6 channel inhibitors, primary screen, cell-based, HEK293, membrane potential dye; ACh-evoked depolarization; active compounds read low; B-score at 10 µM; 1.1% of 310,000 active; AID 2553, 2010;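 active = B-score under library mean minus 3 SD, initial fluorescence not abnormally high, positive integrated signal ratio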;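 note: B-score derived from integrated fluorescence ratio over the kinetic read; more negative B-score means stronger inhibition of depolarization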
TRPC4 act = activators of mouse TRPC4 channel, primary screen, Fluo4 calcium, HEK293 TRPC4beta/mu-opioid cells; Short transient receptor potential channel 4 (Mus musculus), Q9QUQ5; Fluo4 calcium fluorescence; active compounds read high; B-score at 10 µM; 0.49% of 310,000 active; AID 2237, 2010;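 active = B-score above 5 SD of library B-scores, and initial fluorescence ratio not above library mean plus 5 SD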;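 note: positive B-score marks a calcium rise read as TRPC4 activation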
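Assay system: HEK293 stable line with TRPC4beta plus mu-opioid receptor. Times: dye 45 min RT, read 110 s. Measured by: kinetic Fluo4 calcium fluorescence. Measure: B score of integrated ratio. Controls: assay buffer as low control, maximal DAMGO as high control.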
TRPC4 inh = inhibitors of mouse TRPC4 channel, primary screen, Fluo4 calcium, HEK293 TRPC4beta/mu-opioid cells; Short transient receptor potential channel 4 (Mus musculus), Q9QUQ5; DAMGO-evoked Fluo4 calcium flux; active compounds read low; B-score at 10 µM; 0.39% of 300,000 active; AID 2247, 2010;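 active = B-score over 3 SD under the library average, no early fluorescence shift, positive overall ratio signal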
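material = TRPC4beta/mu-opioid receptor HEK293 cell line | probe or stimulus = sequential submaximal and maximal DAMGO stimulation | compound dosing = one concentration per compound | measured by = Fluo4 Ca2+ flux fluorescence | evaluation = integrated fluorescence ratio relative to baseline, converted to per-well B score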
TRPC4 spec 2 = second check of whether TRPC6 inhibitors also affect mouse TRPC4; shares compounds with TRPC6 inh; HEK293 TRPC4/MOR, membrane potential dye fluorescence; channel activated by saturating DAMGO dose; inhibition, % at 10 µM; 42% of 920 active; AID 2776;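 active = compounds whose fluorescence signal differed from control wells by over 3 SD, either direction, in both duplicate plates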
TRPC4 spec = mouse TRPC4 modulation by TRPC6 hits, confirmation, selectivity assay for TRPC6 inhibitor project, cell-based, HEK293 TRPC4/mu-opioid, membrane potential dye; activity change, negative = inhibition, % at 10 µM; AID 2777, 2010; 61% of 920 active; membrane potential fluorescence; shares compounds with TRPC6 inh;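 active = rise or fall in signal beyond 3 SD of buffer-only wells in both replicate plates, either sign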;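 note: integrated kinetic ratio of fluorescence range over baseline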
HEK293 MPD ctr 2-1 = nonspecific membrane potential effects, parental HEK293, confirmation, counter-screen for TRPC6 inhibitor project, cell-based, second counter screen. signal change vs control, % at 10 µM. 31% of 920 active. shares compounds with TRPC6 inh. parental HEK293 membrane potential dye fluorescence; maximal acetylcholine challenge after compound addition;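 active = membrane potential signal moving either way by over 3 SD of the maximum-effect control, in both duplicate plates, meaning non-specific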
HEK293 MPD ctr-1 = membrane potential modulation in parental HEK293, confirmation, counter-screen for TRPC6 inhibitor project, cell-based; shares compounds with TRPC6 inh; parental HEK293 membrane potential dye fluorescence; membrane potential signal change, % at 10 µM; 60% of 920 active; AID 2780, 2010;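 active = membrane potential signal shifting up or down by more than 3 SD of buffer-only wells, on both duplicate plates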
HEK293 MPD ctr-2 = parental HEK293 membrane potential modulation, confirmation, counter-screen for TRPC6 modulator project, cell-based. shares compounds with TRPC6 inh. membrane potential signal change, % at 10 µM. AID 488924, 2010. membrane potential dye fluorescence. 51% of 2,400 active;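 active = membrane potential signal moves up or down beyond 5 SD from buffer-only wells, on both duplicate plates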
HEK293 MPD ctr 2-2 = parental HEK293 nonspecific activity of TRPC6 modulators, second screen; shares compounds with TRPC6 inh; membrane potential dye fluorescence; after compound, maximal acetylcholine stimulation; inhibition, % at 10 µM; 14% of 2,400 active; AID 488926;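 active = membrane potential signal drops by more than 5 SD from the mean control signal, in both duplicate plates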;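 note: plate controls were acetylcholine ECmax control wells for no effect and buffer only wells for full effect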
TRPC4/MOR mod = TRPC4 modulation by TRPC6 hit compounds, confirmation, selectivity assay for TRPC6 modulator project, cell-based, HEK293 TRPC4/mu-opioid, membrane potential dye, mouse; shares compounds with TRPC6 inh; membrane potential fluorescence; percent change from control (negative = decrease, positive = increase), % at 10 µM; 69% of 2,400 active; AID 488927, 2010;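 active = membrane potential signal moved up or down beyond 5 SD of buffer control wells, in both duplicate plates, actives on both sides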;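 note: plate controls were assay buffer wells for no effect and DAMGO maximal-effect wells for full effect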
TRPC4/MOR inh 2 = second check of whether TRPC6 modulators also affect mouse TRPC4 | inhibition, % at 10 µM | HEK293 TRPC4/mu-opioid, membrane potential dye fluorescence; stimulated with maximal-effect DAMGO | 55% of 2,400 active | shares compounds with TRPC6 inh | AID 488928;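 active = drop in membrane potential signal beyond 5 SD of the control wells in both duplicate plates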;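 note: TRPC4 counter screen for TRPC6 hits run under conditions tuned for TRPC6 not TRPC4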
TRPC6 inh conf = mouse TRPC6 channel inhibitors, confirmation, HEK293 cells, membrane potential dye, duplicate | shares compounds with TRPC6 inh | ACh-evoked depolarization | inhibition, % at 10 µM | 43% of 3,300 active;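 active = fluorescence ratio falls more than 5 SD below the full-stimulation control mean, in both duplicate runs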;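 note: integrated fluorescence ratio of peak minus minimum over baseline after agonist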
TRPC6 act conf = mouse TRPC6 channel activators, confirmation, HEK293 cells, membrane potential dye, duplicate. activation, % at 10 µM. HEK293-TRPC6 membrane potential dye fluorescence, FDSS. 11% of 2,800 active. shares compounds with TRPC6 inh. AID 488961, 2010;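 active = ratio signal rise beyond 5 SD above unstimulated control wells' mean, seen in both duplicate runs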;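 note: plate controls were buffer EC0 wells for no effect and acetylcholine ECmax response for full effect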
Numbers without * were called inactive.

Results for CC(C)[C@H](N)C(=O)NC[C@H]1CC[C@H](C(=O)N[C@@H](Cc2ccccc2)C(=O)O)CC1 ?
TRPC4 PAM: inactive; TRPC6 activator: inactive; TRPC6 inh: inactive; TRPC4 act: inactive; TRPC4 inh: inactive

How did CCc1ccccc1OCc1nnc(N)s1 do in these assays?
TRPC4 PAM: inactive; TRPC6 activator: inactive; TRPC6 inh: inactive; TRPC4 act: inactive; TRPC4 inh: inactive

Results for Cc1cc(C(=O)OCC(=O)N(CC(C)C)c2c(N)n(Cc3ccccc3)c(=O)[nH]c2=O)c(C)o1 ?
TRPC4 PAM: inactive; TRPC6 activator: inactive; TRPC6 inh: inactive; TRPC4 act: inactive; TRPC4 inh: inactive

How did O=C(Nc1nc2ccccc2n1CCN1CCCCC1)c1ccco1 do in these assays?
TRPC4 PAM: inactive; TRPC6 activator: inactive; TRPC6 inh: -7.9*; TRPC4 act: inactive; TRPC4 inh: inactive; TRPC4 spec 2: 48%*; TRPC4 spec: -18%*; HEK293 MPD ctr 2-1: inactive; HEK293 MPD ctr-1: -264%*; TRPC6 inh conf: inactive; TRPC6 act conf: inactive

How did Cc1ccc(C2N(c3ccccc3)C(=S)N3CCCN23)cc1 (stereo not given) do in these assays?
TRPC4 PAM: inactive; TRPC6 activator: inactive; TRPC6 inh: -7.5*; TRPC4 act: inactive; TRPC4 inh: inactive; TRPC4 spec 2: inactive; TRPC4 spec: inactive; HEK293 MPD ctr 2-1: inactive; HEK293 MPD ctr-1: inactive; TRPC6 inh conf: 70%*; TRPC6 act conf: inactive

What do the screens show for `COCCNc1ccc(-c2nn(C)c(=O)c3ccccc23)cc1[N+](=O)[O-]`?
TRPC4 PAM: inactive; TRPC6 activator: inactive; TRPC6 inh: inactive; TRPC4 act: inactive; TRPC4 inh: inactive

Results for COc1ccc(-n2cnnc2SCc2csc(-c3ccccc3)n2)cc1 ?
TRPC4 PAM: inactive; TRPC6 activator: inactive; TRPC6 inh: -5.2*; TRPC4 act: inactive; TRPC4 inh: inactive; HEK293 MPD ctr-2: inactive; HEK293 MPD ctr 2-2: inactive; TRPC4/MOR mod: 14%*; TRPC4/MOR inh 2: inactive; TRPC6 inh conf: 43%*

What do the screens show for `COc1ccc(S(=O)(=O)CCC(=O)NC2CCCCC2)cc1`?
TRPC4 PAM: inactive; TRPC6 activator: inactive; TRPC6 inh: -8.1*; TRPC4 act: inactive; TRPC4 inh: inactive; TRPC4 spec 2: inactive; TRPC4 spec: inactive; HEK293 MPD ctr 2-1: inactive; HEK293 MPD ctr-1: inactive; TRPC6 inh conf: inactive; TRPC6 act conf: inactive

Results for Cc1cc(N2CCN(C)CC2)nc(N2CCOCC2)n1 ?
TRPC4 PAM: inactive; TRPC6 activator: inactive; TRPC6 inh: -5.7*; TRPC4 act: inactive; TRPC4 inh: inactive; HEK293 MPD ctr-2: -246%*; HEK293 MPD ctr 2-2: inactive; TRPC4/MOR mod: -44%*; TRPC4/MOR inh 2: 31%*; TRPC6 inh conf: inactive; TRPC6 act conf: inactive

What do the screens show for `Cc1ccc(-c2nc3ncccn3c2Nc2ccccc2C)o1`?
TRPC4 PAM: inactive; TRPC6 activator: inactive; TRPC6 inh: -5.8*; TRPC4 act: inactive; TRPC4 inh: inactive; HEK293 MPD ctr-2: -115%*; HEK293 MPD ctr 2-2: inactive; TRPC4/MOR mod: -18%*; TRPC4/MOR inh 2: 68%*; TRPC6 inh conf: inactive; TRPC6 act conf: inactive

How did CCC(C)n1c(/C=C/c2ccccc2)nc2ccccc21 (stereo not given) do in these assays?
TRPC4 PAM: inactive; TRPC6 activator: inactive; TRPC6 inh: -5.1*; TRPC4 act: inactive; TRPC4 inh: inactive; HEK293 MPD ctr-2: 106%*; HEK293 MPD ctr 2-2: inactive; TRPC4/MOR mod: 16%*; TRPC4/MOR inh 2: inactive; TRPC6 inh conf: inactive; TRPC6 act conf: inactive

What do the screens show for `COC(=O)C1CC(=O)N(Cc2ccccc2)C1` (stereo not given)?
TRPC4 PAM: inactive; TRPC6 activator: inactive; TRPC6 inh: inactive; TRPC4 act: inactive; TRPC4 inh: inactive

Results for COc1ccc(CN(C)C(=O)c2ccc(NC(=O)CC3SC(N4CCCC4)=NC3=O)cc2)c(OC)c1OC (stereo not given) ?
TRPC4 PAM: inactive; TRPC6 activator: inactive; TRPC6 inh: inactive; TRPC4 act: inactive; TRPC4 inh: inactive
